High-throughput results as filed in PubChem BioAssay.
BB579 growth dn – yeast BB579 growth reduction in restrictive medium; inhibition, % at 10 µM; S. cerevisiae BB579 growth, OD615, 48 h; AID 804; actives 0.51% (n = 140,000);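 active = inhibition above a set limit, 3 SD over the mean compound inhibition, cut at about 44% in these data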
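System: DeaD yeast strain BB579; buffer or medium: CSMM-D dextrose restrictive medium; technique: OD at 615 nm; schedule: 4 h cell preincubation, 48 h compound exposure, 30 °C humidified; doses: single 10 µM dose; controls: amphotericin B 10 µg/mL, positive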
Yeast life ext – extends the lifespan of yeast. S. cerevisiae growth with nicotinamide, OD615; deaD strain in restrictive glucose medium. inhibition of the nicotinamide effect, % at 10 µM. actives 0.68% (n = 130,000);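 active = inhibition above a set limit, placed 3 SD over the median of all compounds, cut at about 26% in these data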
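Assay system: engineered S. cerevisiae DeaD replicative-lifespan strain, galactose-grown log-phase cells; medium: restrictive CSMM-D dextrose medium; also added: nicotinamide, 1.5 mM, co-present with compound; schedule: 48 h compound exposure at 30 °C, humidified; detection: absorbance at 615 nm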
Measles CPE – protection of cells from measles virus | Measles virus-infected cells, CPE protection, absorbance | protection (pct of control), % at 4 µM | actives 1.5% (n = 140,000); in the data active = protection mostly above about 24%, no sharp cut-off; inactive = mostly below about 26%
RAM network inh – yeast RAM network inhibition; S. cerevisiae dse1pr::URA3 reporter, 5-FOA growth OD615, 2 d; analog-sensitive cbk1-as2 kinase mutant strain; inhibition, % at 50 µM; actives 1.8% (n = 190,000);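 active = inhibition above a set limit, 3 SD over mean compound inhibition, cut at about 8.4% in these data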;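 note: inhibition rescues growth on 5-FOA so higher OD means more RAM inhibition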
Phagocyt inh – inhibitors of macrophage phagocytosis. J774A.1 macrophage IgG-bead phagocytosis, imaging. inhibition, % at 5 µM. actives 0.07% (n = 110,000);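 active = inhibition above the mean of the plate negative controls plus 5 SD, cut at about 13% in these data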;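 note: phagocytic index as fraction of beads internalized from green versus red external bead signal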
Each line names hits and unclear results; the compound was inactive in the other large screens; [ ] = remark or other dose. A selection: hits, their analogues and other compounds. The true share with any hit is near 3.6%.

CC(C)c1ccc(C(=O)NNC(=O)C2CC=CCC2C(=O)O)cc1 (stereo not given)	Measles CPE 29
CCN(CC)c1ccc2cc(C(C)=O)c(=O)oc2c1	Measles CPE 43
COCCCn1c(SCC(=O)Nc2ccc(C(C)=O)cc2)nc2ccccc2c1=O	none
COc1ccc(-n2cc(CNCCc3cnc[nH]3)c(-c3cccc(F)c3)n2)cc1	none (no result: BB579 growth dn, Yeast life ext, Measles CPE, Phagocyt inh)
Cc1cc2c(N=NC(=O)CCc3ccccc3)c(O)[nH]c2cc1Br	none
CCC(C)NC(=O)C(NS(=O)(=O)c1cccc2nsnc12)c1ccccc1 (stereo not given)	none (no result: Phagocyt inh)
COc1cccc(/C=C/C(=C2/C(=O)N(c3ccccc3)N=C2C)c2ccc(Br)cc2)c1OC	RAM network inh 8.7
CCCCN(C)C(=O)c1oc2ccc(S(=O)(=O)N3CCCCCC3)cc2c1C	RAM network inh 9.8
CC(C)Cc1nnc(NC(=O)c2ccc([N+](=O)[O-])cc2)s1	none (no result: Phagocyt inh)
CC1(C)CC2CC(C)(CN2C(=S)Nc2ccccc2)C1 (stereo not given)	none (no result: BB579 growth dn, Yeast life ext, Measles CPE, Phagocyt inh)
Cc1ccc2[nH]c3c(c2c1)CCc1cn[nH]c1-3	BB579 growth dn 92
O=C(O)c1ccc(S(=O)(=O)Cc2ccccc2)cc1	none
O=C(O)c1ccccc1SCC(=O)N1c2ccccc2Sc2ccccc21	RAM network inh 11
NNC(=O)c1ccc(COc2ccc3c(c2)CCC3)o1	BB579 growth dn 91
CC(c1cccs1)N(Cc1ccco1)C(=O)Nc1ccc(Cl)c(Cl)c1 (stereo not given)	RAM network inh 11
Cc1ccc(N/N=C(\C#N)C(N)=S)c(C)c1	BB579 growth dn 95
COC(=O)c1cc(Br)c(=O)n(Cc2ccco2)c1	Measles CPE 37
O=c1c2ccccc2nc(/C=C/c2c[nH]c3ccccc23)n1-c1ccc([N+](=O)[O-])cc1	Measles CPE 32
Cc1c(NS(=O)(=O)c2ccc(N(C)C3CCCCC3)c([N+](=O)[O-])c2)c(=O)n(-c2ccccc2)n1C	none
O=C(COc1cccnc1[N+](=O)[O-])NCCc1ccc(F)cc1	none (no result: BB579 growth dn, Yeast life ext, Measles CPE, Phagocyt inh)
C/C(=C\C(=O)c1ccc(C)o1)Nc1ccc2c(c1)OCO2	none
O=C(/C=C/c1cccs1)Nc1scc(-c2ccccc2)c1C(=O)O	none (no result: BB579 growth dn, Yeast life ext, Measles CPE, Phagocyt inh)
CCOC(=O)Cn1c(=NC(=O)c2nc3ccccc3s2)sc2cc(S(N)(=O)=O)ccc21	RAM network inh 10
O=C(CCCCn1c(=O)c2ccccc2n(Cc2ccccc2)c1=O)NC1CCN(Cc2ccccc2)CC1	none (no result: BB579 growth dn, Yeast life ext, Measles CPE, Phagocyt inh)
COCCNC(=O)C(c1cccnc1)N(Cc1ccc(C)cc1)C(=O)Cn1nnc2ccccc21 (stereo not given)	none (no result: BB579 growth dn, Yeast life ext, Measles CPE, Phagocyt inh)
COc1ccc(NC(=O)COC(=O)C2CCC(C(C)(C)C)CC2)c([N+](=O)[O-])c1 (stereo not given)	RAM network inh 11
C[n+]1cccc(CNC(=O)/C=N/O)c1	Measles CPE active (no result: Phagocyt inh)
CSc1nc(-c2ccccc2F)c(C#N)c(=O)n1C	RAM network inh 8.6 (no result: BB579 growth dn, Yeast life ext, Measles CPE, Phagocyt inh)
O=C(Cn1ncc(Cl)c(Cl)c1=O)c1ccc(Cl)cc1	none (no result: Yeast life ext, Phagocyt inh)
Oc1ccc(C=Nc2ccc3ncccc3c2)c(O)c1	none
S=C(Nc1ccc2cn[nH]c2c1)Nc1ccc(Cl)cc1Cl	none (no result: BB579 growth dn, Yeast life ext, Measles CPE, Phagocyt inh)
Cc1cc(C(=O)CSc2nc3ccccc3o2)c(C)n1CC1CCCO1 (stereo not given)	none
COc1ccc(N(CC(=O)Nc2ccccc2C(N)=O)S(=O)(=O)c2ccc(C)c([N+](=O)[O-])c2)cc1	RAM network inh 10 (no result: BB579 growth dn, Yeast life ext, Measles CPE, Phagocyt inh)
O=C1c2ccccc2-c2onc3c(Oc4ccccc4)cc(O)c1c23	Yeast life ext 92
Cc1ccc(C(=O)Nc2ccccc2C(=O)NCc2ccccc2)cc1	RAM network inh 8.6
CCCCCC(=O)Nc1ccc(N2CCN(CC)CC2)c(Cl)c1	none
Cc1ccc(OCC(=O)N2N=C(C(F)(F)F)CC2(O)C(C)(C)C)cc1C (stereo not given)	none (no result: Phagocyt inh)
CC1=C(C)CC(C(=O)NNC(=O)c2csc(C)c2C)C(C(=O)O)C1 (stereo not given)	none (no result: Phagocyt inh)
COc1ccc(NS(=O)(=O)c2ccc3oc(Nc4ccc5c(c4)OCCO5)nc3c2)cc1	Measles CPE 93
O=C(O)CCC(=O)N1CCN(c2nc(-c3ccccc3Cl)c3cc(Br)ccc3n2)CC1	BB579 growth dn 99 (no result: Phagocyt inh)
Cn1nccc1C(=O)OCC(=O)Nc1nc(-c2ccccc2)cs1	RAM network inh 9.4
COc1ccc(-c2[nH]ncc2-c2ccc3c(c2)OCCO3)c(O)c1	RAM network inh 10.1
COc1ccc(S(=O)(=O)N(CC(=O)N2CCN(c3ccccc3)CC2)c2ccccc2)cc1	Measles CPE 42
O=C1c2cc([N+](=O)[O-])cc3cc([N+](=O)[O-])cc(c23)C(=O)N1c1ccccn1	Yeast life ext 32 (no result: Phagocyt inh)
CCOc1ccc(OCC)c(NC(=O)CN2CCN(c3cc(C)ccc3C)CC2)c1	RAM network inh 8.7
C=CCn1c(SCc2csc(C)n2)nc2sc3c(c2c1=O)CCCC3	RAM network inh 9.3 (no result: Phagocyt inh)
COC(=O)c1sc(NC(C)=O)c(C(=O)OC)c1C	none
COc1cc(NS(=O)(=O)c2ccc(N/C=C(\C#N)c3nc4cc(Cl)ccc4o3)cc2)nc(OC)n1	RAM network inh 9.1
COc1ccc(C(NC(=O)CNC(C)=O)C(=O)Nc2ccc3c(c2)OCCO3)cc1 (stereo not given)	none (no result: Phagocyt inh)
Cc1ccc(N2CC(C(=O)Nc3cc(C)on3)CC2=O)cc1 (stereo not given)	none (no result: Phagocyt inh)
Cc1ccc2c(c1)c1c3n2CCCN(Cc2ccccc2)C3CCC1 (stereo not given)	Phagocyt inh 38[artifact]
O=C1C(=O)N(CCN2CCOCC2)C(c2ccccn2)/C1=C(/O)c1ccccc1 (stereo not given)	Yeast life ext 26
COc1ccc(NC(=O)c2cc3cc(OC)ccc3oc2=N)cc1	none
O=C(Nc1ccccc1C(=O)Nc1ccc2c(c1)OCO2)c1ccco1	Measles CPE 25
O=C(Nc1ccc(-c2nc3cc(NC(=O)c4cccs4)ccc3o2)cc1)c1cccs1	none (no result: Phagocyt inh)
O=Cc1c(Sc2ccccc2)nc2ccccn2c1=O	BB579 growth dn 65
COc1ccccc1-c1c(C)oc2cc(OC(=O)c3ccco3)ccc2c1=O	Yeast life ext 32
O=C(C1CC1)N1CCN=C1SCc1ccc(F)cc1	none
COC(=O)/C=c1/s/c(=C(\C#N)C(=O)NCc2ccco2)n(-c2ccc(C)cc2)c1=O	RAM network inh 8.5
CN(CCOC(=O)c1ccc2c(c1)OCCO2)C(C)(C)C	Measles CPE 88 (no result: Yeast life ext, Phagocyt inh)
N#C/C(C(N)=O)=c1/ccc2c(c1)N1C3=C(CCCC3)CC3CCCCC31N=2 (stereo not given)	Yeast life ext 37
O=S1(=O)CCC(NC(=S)NCCNC(=S)NC2CCS(=O)(=O)C2)C1 (stereo not given)	Measles CPE 28
COc1cccc(N=Cc2ccc(O)cc2O)c1	Measles CPE 35
CSc1ccccc1-c1n[nH]c(=S)o1	none (no result: BB579 growth dn, Yeast life ext, Measles CPE, Phagocyt inh)
O=S(=O)(NCC(Nc1ccccc1)c1ccccc1)c1ccc(Cl)cc1 (stereo not given)	RAM network inh 9.2
CCCCn1c(N)c(N(CC)C(=O)c2cccc(OC)c2)c(=O)[nH]c1=O	none (no result: BB579 growth dn, Yeast life ext, Measles CPE, Phagocyt inh)
O=C(COc1c(Br)cc(Br)c2cccnc12)N1CCCCC1	none (no result: BB579 growth dn, Yeast life ext, Measles CPE, Phagocyt inh)
CCc1sc(N(C(=O)Cc2ccccc2)c2ccc(F)cc2)nc1-c1ccccc1	RAM network inh 9.1
